Values after ≈ are worked out from the molar mass of the structure shown.
Legend:
Leishmania amazonensis = test: Antiprotozoal activity against promastigotes of Leishmania amazonensis MHOM/ BR/77/LTB0016 after 72 hrs by alamar blue assay; format: functional, organism-based; conditions: MHOM/ BR/77/LTB0016, 72 h
Procedure, shortened: (§1)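 Log-phase promastigotes at 10^6/well in phenol-red-free RPMI 1640. Serum was heat-inactivated FBS at 20% for L. donovani and 10% for L. amazonensis. Cells were exposed to compound serial dilutions with 10% Alamar Blue at 26 °C for 72 h and read at 570 nm with a 630 nm reference. IC50 was taken by linear regression with 95% confidence limits. Three experiments were run in duplicate and analysed by paired two-tailed t-test.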

Trypanosoma cruzi = test: Antiprotozoal activity against epimastigotes of Trypanosoma cruzi Y by alamar blue assay; format: functional, organism-based
Procedure, shortened: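 Y-strain epimastigotes grown at 28 °C in LIT medium with 10% (v/v) heat-inactivated FBS. Growth inhibition was measured by the same Alamar Blue colorimetric method used for Leishmania promastigotes.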

Leishmania donovani = test: Antiprotozoal activity against promastigotes of Leishmania donovani MHOM/IN/90/GE1F8R after 72 hrs by alamar blue assay; format: functional, organism-based; procedure, shortened: as §1
[1] = Cytotoxicity against human MCF7 cells assessed as growth inhibition at 10 uM after 72 hrs by MTT assay; format: cell-based
Procedure, shortened: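 MCF-7 cells in DMEM with 10% FBS, plated at 10,000 cells/well. After 72 h, MTT was added at 0.5 mg/mL final for 3 h at 37 °C. Formazan was dissolved in SDS–HCl (20% SDS, 0.02 M HCl) and absorbance read at 570 nm.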

SMILES	IC50 (Leishmania amazonensis)	IC50 (Trypanosoma cruzi)	IC50 (Leishmania donovani)	inhibition at 72 h, 10 µM [1]
COc1ccc(-c2ccc3cccc4c3c2C(=O)C(O)C4O)cc1 (configuration not stated)	> 100 mg/L	> 100 mg/L	> 100 mg/L	–
N#Cc1ccc2cccc3c2c1C(=O)C=C3	3.73 mg/L (≈ 18.2 µM)	> 100 mg/L	1.02 mg/L (≈ 4.97 µM)	44%
COC1c2cccc3ccc(-c4ccccc4)c(c23)C(=O)C1O (configuration not stated)	> 100 mg/L	> 100 mg/L	> 100 mg/L	17%
O=C1C=Cc2cccc3ccc(-c4ccccc4)c1c23	> 100 mg/L	> 100 mg/L	> 100 mg/L	5%
COC1=Cc2cccc3ccc(-c4ccccc4)c(c23)C1=O	9.04 mg/L (≈ 31.6 µM)	48.3 mg/L (≈ 169 µM)	29.9 mg/L (≈ 104 µM)	14%
Oc1ccc2cccc3c2c1C(c1ccco1)C=C3 (configuration not stated)	> 100 mg/L	> 100 mg/L	> 100 mg/L	–
COc1ccc(C2=CC(=O)c3cccc4cccc2c34)cc1	> 100 mg/L	> 100 mg/L	> 100 mg/L	2%
O=C1C=Cc2cccc3ccc(-c4ccccn4)c1c23	53.2 mg/L (≈ 207 µM)	> 100 mg/L	> 100 mg/L	0%
O=C1C(O)=Cc2c(-c3ccc(O)cc3)ccc3cccc1c23	> 100 mg/L	> 100 mg/L	> 100 mg/L	12%
O=C1C=Cc2cccc3cccc1c23 [PERINAPHTHENONE]	27.3 mg/L (≈ 151 µM)	2.62 mg/L (≈ 14.5 µM)	65.1 mg/L (≈ 361 µM)	0%
Cc1cccc(C)c1-c1ccc2cccc3c2c1C(=O)C=C3	42.8 mg/L (≈ 151 µM)	49.8 mg/L (≈ 175 µM)	27.8 mg/L (≈ 97.8 µM)	1%
O=C1C(O)=Cc2cccc3ccc(-c4ccccc4)c1c23	> 100 mg/L	> 100 mg/L	> 100 mg/L	22%
COc1ccc(-c2ccc3cccc4c3c2C(=O)C=C4)cc1	0.83 mg/L (≈ 2.9 µM)	> 100 mg/L	> 100 mg/L	13%
OC1(c2ccccn2)C=Cc2cccc3ccc(-c4ccccn4)c1c23 (configuration not stated)	> 100 mg/L	> 100 mg/L	> 100 mg/L	0%
COC1=Cc2cccc3ccc(-c4ccc(OC)cc4)c(c23)C1=O	> 100 mg/L	> 100 mg/L	> 100 mg/L	15%
COc1ccc(-c2ccc3cccc4c3c2C(=O)C(O)=C4)cc1	> 100 mg/L	> 100 mg/L	> 100 mg/L	19%
COc1ccc(-c2ccc3cccc4c3c2C=CC4=O)cc1	4.43 mg/L (≈ 15.5 µM)	11.4 mg/L (≈ 39.8 µM)	> 100 mg/L	17%
O=C1C(O)=Cc2cccc3ccc(-c4ccc(O)cc4)c1c23	> 100 mg/L	> 100 mg/L	> 100 mg/L	23%
O=C1C=Cc2cccc3ccc(-c4cccs4)c1c23	14.5 mg/L (≈ 55.3 µM)	> 100 mg/L	> 100 mg/L	4%
O=C1C(O)=Cc2c(-c3ccccc3)ccc3cccc1c23	> 100 mg/L	> 100 mg/L	> 100 mg/L	19%
O=C1C=Cc2cccc3ccc(-c4ccco4)c1c23	8.39 mg/L (≈ 34.1 µM)	> 100 mg/L	> 100 mg/L	14%

From ChEMBL document CHEMBL1165954, “Synthesis and in vitro antiprotozoal evaluation of substituted phenalenone analogues” (Bioorg Med Chem, 2010)
